Published values from different studies.
Cell line: MOLM-13
Effect on: cell growth or viability

The EC50 of `O=C(O)c1ccc(CN2CCC(CN[C@@H]3C[C@H]3c3ccccc3)CC2)cc1` is reported as 40.2 nM (resazurin; 96 h).
`Cc1cc2c(cc1N1C(=O)c3cccc4c(CCCO)ccc(c34)C1=O)n(C)c(=O)n2C` (racemic) has a GI50 of 1060 nM (resazurin).
`CCCCN(Cc1ccc(C(=O)NO)cc1)C(=O)Nc1ccccc1` has an IC50 of 220 nM (ATP luminescence; 72 h).
`CC(C)C[C@H](NC(=O)[C@H](Cc1ccccc1)NC(=O)c1cnccn1)B(O)O` gave an IC50 of 4.5 nM (ATP luminescence).
With `N[C@@H](CC(=O)N1CCN(C(c2ccc(F)cc2)c2ccc(F)cc2)CC1)C(=O)N1Cc2ccccc2C1` the IC50 was 2030 nM (ATP luminescence; 48 h).
`COc1cc(F)ccc1-c1cc(Nc2cc(CS(C)(=N)=O)ccn2)ncc1F` (stereo not drawn) gave a GI50 of 93.8 nM (24 h).
`COc1cc2nccc(Oc3ccc(NC(=O)C4(C(=O)Nc5ccc(F)cc5)CC4)cc3)c2cc1OC` gave an IC50 of 10 nM (trypan blue; 72 h).
`CCCON(Cc1ccc(C(=O)NO)cc1)C(=O)Nc1ccccc1` gave an IC50 of 239 nM (ATP luminescence; 72 h).
`COc1cc(-c2ncn(/C=C\C(=O)OC(C)C)n2)cc(C(F)(F)F)c1` gave an IC50 of 15 nM (72 h).
`NNCCc1ccccc1` gave an EC50 of over 2000 nM (resazurin; 96 h).
`Nc1nc(Nc2ccc3c(c2)CC[C@@H](N2CCCC2)CC3)nn1-c1cc2c(nn1)-c1ccccc1CCC2` gave an IC50 of 167 nM (trypan blue; 72 h).
With `C#CCN(C)Cc1ccccc1` the EC50 was over 2000 nM (resazurin; 96 h).
`CC[C@@H](C)[C@H](N)C(=O)N1Cc2ccccc2C1` gave an IC50 of 1860 nM (ATP luminescence; 48 h).
For `N[C@H]1CC[C@H](N[C@@H]2C[C@H]2c2ccccc2)CC1`, the EC50 was 0.21 nM (resazurin; 96 h).
`COc1cc(Nc2nccc(-c3cnn4nc(OC)ccc34)n2)cc(C(F)(F)F)c1` has an IC50 of 150 nM (ATP luminescence).
